Common to all, as to format: functional, cell-based
Assay [1] deals with MDA-MB-231. Briefly: Anticancer activity against human MDA-MB-231 cells assessed as cell survival after 72 hrs by MTT assay. In short, it runs like this:
(§1)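 Estrogen receptor-negative human breast cancer lines, tested by MTT cytotoxicity assay with chlorambucil as positive control.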
On the technique in general: Tetrazolium assays rely on reduction of a dye to a coloured formazan, in cell work by metabolically active cells.

Assay [2] has as its system MCF7. In words: Anticancer activity against human MCF7 cells assessed as cell survival after 72 hrs by MTT assay. The method, boiled down:
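Estrogen receptor-positive human breast cancer line, tested by MTT cytotoxicity assay with chlorambucil as positive control.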

Assay [3] can be described thus: (§2) Anticancer activity against human MDA-MB-436 cells assessed as cell survival after 72 hrs by MTT assay. As to conditions: MDA-MB-436, 72 h. In short, it runs like this: (§3)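 Estrogen receptor-negative human breast cancer line, exposed to a range of concentrations for 72 h. MTT read-out is expressed as percent cell survival, with chlorambucil as positive control.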

Assay [4] deals with MDA-MB-468. In words: Anticancer activity against human MDA-MB-468 cells assessed as cell survival after 72 hrs by MTT assay. In short, it runs like this: as §1
The subject of assay [5] is MDA-MB-436. The description is as §2. In short, it runs like this:
as §3

IC50 and Activity data for 5 compounds are collected here from ChEMBL document CHEMBL1154940, “Design, synthesis and biological evaluation of estradiol-chlorambucil hybrids as anticancer agents” (Bioorg Med Chem Lett, 2010).

Calls of active or inactive are those of the source. The rule behind the calls is not given here. Where only a bound is given, the exact number is not on record here.

Consider `O=C(O)CCCc1ccc(N(CCCl)CCCl)cc1` [CHLORAMBUCIL], for which the IC50 in assay [1] (MDA-MB-231, 72 h) is greater than 130 µM; in assay [3] it was greater than 160 µM. For the same compound, the outcome in assay [2] and in assay [4] was Active.

As for `C[C@]12CC[C@@H]3c4ccc(O)cc4CC[C@H]3[C@@H]1C[C@@](CO)(CCCCCCCCNC(=O)CCCc1ccc(N(CCCl)CCCl)cc1)[C@@H]2O`, the outcome in assay [1], in assay [2], in assay [5] and in assay [4] was Active.

For `C[C@]12CC[C@@H]3c4ccc(O)cc4CC[C@H]3[C@@H]1C[C@@](CO)(CCCCCCNC(=O)CCCc1ccc(N(CCCl)CCCl)cc1)[C@@H]2O`, the result in assay [1], in assay [2], in assay [5] and in assay [4] was Active.

For the compound `COC(=O)[C@@]1(CCCCCCNC(=O)CCCc2ccc(N(CCCl)CCCl)cc2)C[C@H]2[C@@H]3CCc4cc(O)ccc4[C@H]3CC[C@]2(C)[C@H]1O`, the result in assay [1] was Active. For the same compound, the outcome in assay [2] and in assay [4] was inactive.

In the case of `C[C@]12CC[C@@H]3c4ccc(O)cc4CC[C@H]3[C@@H]1C[C@@](CO)(CCCCNC(=O)CCCc1ccc(N(CCCl)CCCl)cc1)[C@@H]2O`, the outcome in assay [1], in assay [2] and in assay [4] was Active. In assay [3], the IC50 was 40 µM.

Broadly, the IC50 is the concentration at which inhibition is half-maximal.
